{
  "source": "ChEMBL document CHEMBL1125497",
  "about": "“Synthesis and anticonvulsant activity of enaminones” (J Med Chem, 1992)",
  "key": {"[1]": {"experiment": "Dose producing neurotoxic effects in 50% of the CF1 mice after intraperitoneal administration.", "format": "functional", "conditions": "Mus musculus, ip; read-out: ED50 (the source's name)", "procedure,_shortened": "(§1)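 Phase II quantification in CF1 male mice (ca. 24–34 g), dosing ip or po in 0.5% methylcellulose suspension. ED50 is protection from tonic hind limb extension in MES. TD50 is rotorod neurotoxicity. Both were read at time of peak effect and derived by Litchfield–Wilcoxon with 95% confidence limits.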"}, "[2]": {"experiment": "Antiepileptic activity in male CF1 mice 1 hr after oral administration measured in maximum electroshock seizure(MES) test at a dose of 6 mg/kg (no. of animals treated /protected); activity value is 2/4", "format": "functional, Mus musculus"}, "[3]": {"experiment": "Antiepileptic activity in male CF1 mice 1 hr after oral administration measured in neurological toxicity (Tox) test at a dose of 10 mg/kg (no. of animals treated /protected); activity value is 0/4", "format": "functional, Mus musculus"}, "[4]": {"experiment": "Antiepileptic activity in male CF1 mice 30 min after administration measured in neurological toxicity (Tox) test at a dose of 300 mg/kg (no. of animals treated /protected); activity value is 4/4", "format": "functional, Mus musculus"}, "[5]": {"experiment": "Antiepileptic activity in male CF1 mice 1 hr after oral administration measured in maximum electroshock seizure(MES) test at a dose of 6 mg/kg (no. of animals treated /protected); activity value is 1/4", "format": "functional, Mus musculus"}, "Rattus norvegicus [6]": {"system": "Rattus norvegicus", "experiment": "Per oral dose (20 mg/Kg) reducing rat corneal kindling 0.5 hr after administration.", "format": "functional", "procedure,_shortened": "(§2)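 Sprague-Dawley rats (85–95 g initial) were kindled with 4 s, 8 mA corneal stimulations (butacaine anesthesia) to 10 consecutive stage 5 seizures. After a vehicle shock and a 2-day shock-free period, test drug was given ip or po and a single shock applied at time of peak effect. Seizures were scored on a modified Racine 0–5 scale. ED50 is the dose reducing severity by 50% (Litchfield–Wilcoxon).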"}, "[7]": {"experiment": "Antiepileptic activity in male CF1 mice 2 hr after oral administration measured in neurological toxicity (Tox) test at a dose of 10 mg/kg (no. of animals treated /protected); activity value is 0/4", "format": "functional, Mus musculus"}, "[8]": {"experiment": "Antiepileptic activity in male CF1 mice 0.25 hr after oral administration measured in maximum electroshock seizure(MES) test at a dose of 10 mg/kg (no. of animals treated /protected); activity value is 3/4", "format": "functional, Mus musculus"}, "[9]": {"experiment": "Antiepileptic activity in male CF1 mice 0.5 hr after oral administration measured in neurological toxicity (Tox) test at a dose of 10 mg/kg (no. of animals treated /protected); activity value is 0/4", "format": "functional, Mus musculus"}, "Rattus norvegicus [10]": {"system": "Rattus norvegicus", "experiment": "Average seizure score for the rat cornea 0.5 hr after peroral administration of 20 mg/kg of compound", "format": "functional", "conditions": "route oral", "procedure,_shortened": "as §2"}, "Rattus norvegicus [11]": {"system": "Rattus norvegicus", "experiment": "Average seizure score for the rat cornea 0.5 hr after peroral administration of 30 mg/kg of compound", "format": "functional", "conditions": "route oral", "procedure,_shortened": "as §2"}, "Rattus norvegicus [12]": {"system": "Rattus norvegicus", "experiment": "Per oral dose (40 mg/Kg) reducing rat corneal kindling 0.5 hr after administration.", "format": "functional", "procedure,_shortened": "as §2"}, "[13]": {"experiment": "Antiepileptic activity in male CF1 mice 0.5 hr after oral administration measured in maximum electroshock seizure(MES) test at a dose of 10 mg/kg (no. of animals treated /protected); activity value is 4/4", "format": "functional, Mus musculus"}, "[14]": {"experiment": "Antiepileptic activity in male CF1 mice 4 hr after administration measured in subcutaneous pentylenetetrazole (scMet) test at a dose of 100 mg/kg (no. of animals treated /protected); activity value is 0/1", "format": "functional, Mus musculus"}, "[15]": {"experiment": "Antiepileptic activity in male CF1 mice 1.00 hours after oral administration measured in neurological toxicity (Tox) test at a dose of 6 mg/kg (no. of animals treated /protected); activity value is 0/4", "format": "functional, Mus musculus"}, "[16]": {"experiment": "Antiepileptic activity in male CF1 mice 4 hr after administration measured in maximum electroshock seizure(MES) test at a dose of 300 mg/kg", "format": "functional, Mus musculus"}, "Rattus norvegicus [17]": {"system": "Rattus norvegicus", "experiment": "Average seizure score for the rat cornea 0.5 hr after peroral administration of 75 mg/kg of compound", "format": "functional", "conditions": "route oral", "procedure,_shortened": "as §2"}, "[18]": {"experiment": "Antiepileptic activity in male CF1 mice 4 hr after oral administration measured in neurological toxicity (Tox) test at a dose of 50 mg/kg (no. of animals treated /protected); activity value is 0/4", "format": "functional, Mus musculus"}, "[19]": {"experiment": "Antiepileptic activity in male CF1 mice 1 hr after oral administration measured in maximum electroshock seizure(MES) test at a dose of 50 mg/kg; activity value is 3/4", "format": "functional, Mus musculus"}, "[20]": {"experiment": "Antiepileptic activity in male CF1 mice 2 hr after oral administration measured in neurological toxicity (Tox) test at a dose of 50 mg/kg (no. of animals treated /protected); activity value is 0/4", "format": "functional, Mus musculus"}, "[21]": {"experiment": "Antiepileptic activity in male CF1 mice 30 min after administration measured in neurological toxicity (Tox) test at a dose of 300 mg/kg (no. of animals treated /protected); activity value is 3/4", "format": "functional, Mus musculus"}, "[22]": {"experiment": "Antiepileptic activity in male CF1 mice 2 hr after oral administration measured in maximum electroshock seizure(MES) test at a dose of 50 mg/kg (no. of animals treated /protected); activity value is 2/4", "format": "functional, Mus musculus"}, "[23]": {"experiment": "Antiepileptic activity in male CF1 mice 30 min after administration measured in maximum electroshock seizure(MES) test at a dose of 100 mg/kg (no. of animals treated /protected); activity value is 2/3", "format": "functional, Mus musculus"}, "[24]": {"experiment": "Antiepileptic activity in male CF1 mice 4 hr after administration measured in subcutaneous pentylenetetrazole (scMet) test at a dose of 100 mg/kg; activity value is 0/1", "format": "functional, Mus musculus"}, "[25]": {"experiment": "Dose elevating electroshock induced seizure by 20% in CF1 mice after ip administration.", "format": "functional, Mus musculus", "procedure,_shortened": "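In CF1 male mice (ca. 24–34 g), compound was given ip in 0.5% methylcellulose. The current giving hind limb extension in 50% of mice was found by the up-and-down method, with 15–25 mice per group and a vehicle control group run with each experimental group. At least three doses were tested. The dose raising threshold current by 20% was taken from a plot of dose against % threshold increase.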"}, "[26]": {"experiment": "Antiepileptic activity in male CF1 mice 0.25 hr after oral administration measured in maximum electroshock seizure(MES) test at a dose of 50 mg/kg (no. of animals treated /protected); activity value is 2/4", "format": "functional, Mus musculus"}, "[27]": {"experiment": "Protective index was measured as TD50/MES ED50 in mice on ip administration", "format": "ADME, organism-based", "conditions": "mouse, in vivo, read-out: PI", "procedure,_shortened": "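Male CF1 mice (ca. 24–34 g), compound given ip as 0.5% methylcellulose suspension. MES ED50 = dose protecting 50% from tonic hind limb extension; TD50 = median neurotoxic dose by rotorod; both at time of peak effect, with confidence limits by Litchfield and Wilcoxon. PI = TD50/MES ED50.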"}, "[28]": {"experiment": "Dose showing neurotoxicity in 50% of the at the time of peak neurotoxic effect in CF1 MICE after ip administration.", "format": "functional", "conditions": "Mus musculus", "procedure,_shortened": "as §1"}, "[29]": {"experiment": "Antiepileptic activity in male CF1 mice 4 hr after administration measured in neurological toxicity (Tox) test at a dose of 100 mg/kg; activity value is 0/4", "format": "functional, Mus musculus"}},
  "data": [
    {"smiles": "COC(=O)C1C(=O)C=C(Nc2ccc(Cl)cc2)CC1C", "note": "(centres undefined)", "values": [
      {"measurement": "TD50", "setting": "[1]", "value": 255, "unit": "mg/kg"},
      {"measurement": "Activity", "setting": "[2]", "value": 2},
      {"measurement": "Activity", "setting": "[3]", "value": 0},
      {"measurement": "Activity", "setting": "[4]", "value": 4},
      {"measurement": "Activity", "setting": "[5]", "value": 1},
      {"measurement": "Reduction", "setting": "Rattus norvegicus [6]", "value": 40, "unit": "%"},
      {"measurement": "Activity", "setting": "[7]", "value": 0},
      {"measurement": "Activity", "setting": "[8]", "value": 3},
      {"measurement": "Activity", "setting": "[9]", "value": 0},
      {"measurement": "Average seizure score", "setting": "Rattus norvegicus [10]", "value": 3},
      {"measurement": "Average seizure score", "setting": "Rattus norvegicus [11]", "value": 3},
      {"measurement": "Reduction", "setting": "Rattus norvegicus [12]", "value": 49, "unit": "%"},
      {"measurement": "Activity", "setting": "[13]", "value": 4},
      {"measurement": "Activity", "setting": "[14]", "value": 0},
      {"measurement": "Activity", "setting": "[15]", "value": 0}
    ]},
    {"smiles": "COC(=O)C1C(=O)C=C(NCc2ccccc2)CC1C", "note": "(centres undefined)", "values": [
      {"measurement": "Activity", "setting": "[16]", "value": 0.1},
      {"measurement": "Average seizure score", "setting": "Rattus norvegicus [17]", "value": 2.6},
      {"measurement": "Activity", "setting": "[18]", "value": 0},
      {"measurement": "Activity", "setting": "[19]", "value": 3},
      {"measurement": "Activity", "setting": "[20]", "value": 0},
      {"measurement": "Activity", "setting": "[21]", "value": 3},
      {"measurement": "Activity", "setting": "[22]", "value": 2},
      {"measurement": "Activity", "setting": "[23]", "value": 2},
      {"measurement": "Activity", "setting": "[24]", "value": 0},
      {"measurement": "Dose", "setting": "[25]", "value": 13, "unit": "mg/kg"},
      {"measurement": "Activity", "setting": "[26]", "value": 2},
      {"measurement": "selectivity ratio", "setting": "[27]", "value": "> 11.9"},
      {"measurement": "ED50", "setting": "[28]", "value": "> 500", "unit": "mg/kg"},
      {"measurement": "Activity", "setting": "[29]", "value": 0}
    ]}
  ]
}
